This passage reports Activity, EC50 and GI50 results from ChEMBL document CHEMBL3616442, “Unconventional Knoevenagel-type indoles: Synthesis and cell-based studies for the identification of pro-apoptotic agents” (Eur J Med Chem, 2015).

Calls of active or inactive are those of the source. The rule behind the calls is not given here.

In one experiment the target is Tubulin (Homo sapiens) (UniProt P68371+Q9H4B7+P0DPH7+P68366+Q13509+Q71U36+P04350+Q3ZCM7+P07437+P68363+Q9BQE3+Q6PEY2+Q13885+Q9BVA1+Q9BUF5). As to the kind of experiment: Induction of Tubulin depolymerization in human MCF7 cells by immunofluorescence analysis. The format is cell-based. In outline:
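MCF-7 cells grown and treated on chamber slides, fixed in ice-cold 100% methanol, washed in PBS with 0.1% Triton X-100, blocked 30 min in 5% BSA, then mouse anti-tubulin for 1 h and Alexa 488 secondary for 1 h; DNA counterstained with 0.2 μg/mL propidium iodide for 2 min. Paclitaxel and PBOX-15 served as tubulin controls.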

Another experiment concerns MT4. Nature of the experiment: Antiproliferative activity against human MT4 cells after 96 hrs by MTT assay. The format is functional, cell-based. The conditions noted are these: MT4, 96 h. The method, boiled down:
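Exponentially growing MT-4 cells (CD4+ human T-cells carrying integrated HTLV-1 genome), seeded at 1×10^5 cells/mL in RPMI-1640 with 10% FCS and antibiotics. Serial dilutions of compound (DMSO stock 100 mM, diluted in medium), 37 °C, 5% CO₂, 96 h. Viability read by MTT. 50% inhibition versus untreated controls by linear regression. Mean ± SD of three independent determinations.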

In experiment [1] the test system is K562. As to the kind of experiment: Induction of cell cycle arrest in human K562 cells assessed as accumulation at G2/M phase after 24 hrs by propidium iodide staining based flow cytometric analysis. The format is functional. In outline:
(§1)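 Propidium iodide/RNase A flow cytometry of ethanol-fixed cells, 10,000 gated events at 488 nm; G2/M fraction measured after 18 h treatment (HL-60, MCF-7) or 24 h (K562); mean ± S.E.M. of three independent experiments.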
In general terms: In flow cytometry, cells or beads pass a laser one at a time.

The subject of experiment [2] is HL-60. Nature of the experiment: Induction of apoptosis in human HL60 cells by propidium iodide staining based flow cytometric analysis. The format is functional. The method, boiled down:
(§2)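 After treatment, cells harvested, fixed in ice-cold 70% ethanol at 4 °C, stained 30 min at 37 °C in the dark with 100 µg/mL propidium iodide plus 10 µg/mL RNase A; 10,000 gated cells analysed at 488 nm with debris excluded; apoptosis followed over time; mean ± S.E.M. of three independent experiments run in triplicate.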

For a further experiment, the system named is Nucleic Acid. As to the kind of experiment: Induction of DNA intercalation of plasmid pQE30 DNA at 0.01 to 1 mM by electrophoretic mobility assay. The format is nucleic-acid assay. The conditions noted are these: Escherichia coli. The method, boiled down: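 Compound dissolved in methanol and incubated with double-strand plasmid pQE-30 DNA for 10 min at 37 °C; gel loading buffer added and samples run on 0.7% agarose to separate closed circular and supercoiled forms.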

In experiment [3] the test system is HL-60. Nature of the experiment: Induction of cell cycle arrest in human HL60 cells assessed as accumulation at G2/M phase after 18 hrs by propidium iodide staining based flow cytometric analysis. The format is functional. The method, boiled down:
as §1

The subject of experiment [4] is MCF7. Nature of the experiment: Antiproliferative activity against human MCF7 cells after 3 days incubation by alamar blue method. The conditions noted are these: for GI50: MCF7, 72 h. The format is functional. In outline: (§3)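 HL-60 and K562 grown in RPMI 1640, MCF-7 in DMEM, each with 10% FCS, penicillin G and streptomycin. Seeded at 4x10⁴ (HL-60, K562) or 2x10⁴ (MCF-7) cells per well with serial compound dilutions, incubated 3 days at 37 °C. Alamar blue added for 3 h at 37 °C in the dark, fluorescence read at ex 544/em 590 nm. IC50 versus untreated controls by linear regression.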
(The colour change of resazurin is a common sign of viable cells or microbes.)

For experiment [5], the system named is MCF7. Nature of the experiment: Induction of apoptosis in human MCF7 cells by propidium iodide staining based flow cytometric analysis. The format is functional. The method, boiled down:
as §2

The test system of experiment [6] is K562. Nature of the experiment: Antiproliferative activity against human K562 cells after 3 days incubation by alamar blue method. The format is functional. The conditions noted are these: for GI50: K562, 72 h. In outline: as §3
In experiment [7] the test system is MCF7. Nature of the experiment: Induction of cell cycle arrest in human MCF7 cells assessed as accumulation at G2/M phase after 18 hrs by propidium iodide staining based flow cytometric analysis. The format is functional. The method, boiled down:
as §1

The subject of experiment [8] is K562. As to the kind of experiment: Induction of apoptosis in human K562 cells by propidium iodide staining based flow cytometric analysis. The format is functional. The method, boiled down: as §2
Experiment [9] relates to HL-60. Nature of the experiment: Antiproliferative activity against human HL60 cells after 3 days incubation by alamar blue method. The format is functional. The conditions noted are these: for GI50: HL-60, 72 h. The method, boiled down:
as §3

The test system of a further experiment is HepG2. Nature of the experiment: Cytotoxicity against human HepG2 cells after 96 hrs by MTT assay. The format is functional, cell-based. The conditions noted are these: HepG2, 96 h. The method, boiled down:
(§4)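 ATCC cell lines, mycoplasma-free by Hoechst staining. Haematological lines in RPMI-1640, solid-tumour and normal fibroblast lines in their own media, all with 10% FCS and antibiotics, at 37 °C in 5% CO₂. Compounds added as serial dilutions from a 100 mM DMSO stock diluted in medium. Viability by MTT after 96 h at 37 °C. Mean ± SD of three independent determinations.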

In a further experiment the test system is SK-MEL-28. As to the kind of experiment: Cytotoxicity against human SK-MEL-28 cells after 96 hrs by MTT assay. The format is functional, cell-based. The conditions noted are these: SK-MEL-28, 96 h. The method, boiled down:
as §4

The test system of experiment [10] is MCF7. Nature of the experiment: Cytotoxicity against human MCF7 cells after 96 hrs by MTT assay. The format is functional, cell-based. The conditions noted are these: MCF7, 96 h. The method, boiled down:
as §4

For the next experiment, the system named is MRC5. Nature of the experiment: Cytotoxicity against human MRC5 cells after 96 hrs by MTT assay. The format is cell-based. The conditions noted are these: MRC5, 96 h. In outline: as §4
A general note: Tetrazolium assays rely on reduction of a dye to a coloured formazan, in cell work by metabolically active cells.

Experiment [11] is described as follows: Cytotoxicity against human SKMES1 cells after 96 hrs by MTT assay. The format is functional, cell-based. The conditions noted are these: SK-MES-1, 96 h. In outline: as §4
The next experiment relates to CCRF-SB. Nature of the experiment: Cytotoxicity against human CCRF-SB cells after 96 hrs by MTT assay. The format is functional, cell-based. The method, boiled down: as §4
In a further experiment the test system is DU-145. As to the kind of experiment: Cytotoxicity against human DU145 cells after 96 hrs by MTT assay. The format is functional, cell-based. The conditions noted are these: DU-145, 96 h. In outline:
as §4

Experiment [12] is described as follows: Cytotoxicity against human CRL7065 cells after 96 hrs by MTT assay. The format is cell-based. The conditions noted are these: CRL-7065, 96 h. In outline:
as §4

The subject of the next experiment is WIL2-NS. As to the kind of experiment: Cytotoxicity against human WIL2-NS cells after 96 hrs by MTT assay. The format is functional, cell-based. The method, boiled down:
as §4

In another experiment the test system is CCRF-CEM. As to the kind of experiment: Cytotoxicity against human CCRF-CEM cells after 96 hrs by MTT assay. The format is functional, cell-based. The method, boiled down: as §4

For the compound `CC(=O)OC1=C(c2cccc3ccccc23)Oc2cc3ccccc3cc2-n2cccc21`, the result on Tubulin (Homo sapiens) was Active.
`CS(=O)(=O)/C(C#N)=C/c1c(-c2ccccc2)[nH]c2ccccc12` registered an EC50 with MT4 of 0.3 µM. Besides, the Activity in the experiment with K562 [1] is 46.8%; in the experiment with HL-60 [2] (TDE = time-dependent effect), “tde”; in the experiment with HL-60 [3], 39.7%; with MCF7 [4] it was “Dose-dependent effect”; with MCF7 [5] it was 28.4%; in the experiment on MCF7 [5] (TDE = time-dependent effect), “tde”. In addition, the Activity entry was “Dose-dependent effect” with K562 [6]; 41.3% in the experiment with MCF7 [7]; 47.5% in the experiment with K562 [8]; “tde” in the experiment with K562 [8] (TDE = time-dependent effect); “Dose-dependent effect” with HL-60 [9]. Also, the outcome in the experiment on Nucleic Acid was inactive. Also, the values for the GI50 with MCF7 [4], in the experiment on K562 [6] and in the experiment with HL-60 [9] were greater than 10 µM, greater than 10 µM and 1.32 µM, respectively. Further, the result on Tubulin (Homo sapiens) was Active.
Take `N#C/C(=C\c1c(-c2ccccc2)[nH]c2ccccc12)C(=O)c1cccs1`: the 50% effective concentration (EC50) with HepG2 turned out to be 25 µM; with SK-MEL-28, 28 µM; with MCF7 [10] it was 29 µM; in the experiment with MT4, 0.4 µM; in the experiment on MRC5 it was 20 µM; in experiment [11] it was 4 µM. Moreover, the EC50 is 0.6 µM with CCRF-SB; 11 µM in the experiment with DU-145; 45 µM in experiment [12]; 6.4 µM in the experiment on WIL2-NS; 1.2 µM with CCRF-CEM. For the same compound, the Activity with HL-60 [2] is 61.3%; in the experiment with HL-60 [2] (TDE = time-dependent effect) it was “tde”; in the experiment with MCF7 [4], “Dose-dependent effect”; in the experiment on MCF7 [5] it was 34.1%; with MCF7 [5] (TDE = time-dependent effect) it was “tde”; with K562 [6], “Dose-dependent effect”. The Activity result in the experiment on K562 [8] (TDE = time-dependent effect) was “tde”; in the experiment with HL-60 [9], “Dose-dependent effect”. Moreover, the GI50 with MCF7 [4] was greater than 10 µM; with K562 [6], greater than 10 µM; in the experiment on HL-60 [9], 2.11 µM.

As usually defined, the EC50 is the concentration giving half of the maximal effect. A high value points to a need for much substance. As a reminder, the GI50 is the concentration giving 50% growth inhibition.
